Measured values taken from ChEMBL document CHEMBL1152435, “Efficacious 11beta-hydroxysteroid dehydrogenase type I inhibitors in the diet-induced obesity mouse model” (J Med Chem, 2009).
Activity calls are given as the source filed them. The rule behind the calls is not given here.

Experiments:
[1] = system: Mus musculus; assay: Inhibition of 11betaHSD1 in C57Bl6 mouse epididymal fat tissue assessed as conversion of [3H]cortisone to [3H]cortisol at 10 mg/kg, po after 5 hrs; format: functional; conditions: C57Bl6, Adipose tissue
Procedure, shortened: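 Mice were killed 5 h after a single oral dose. Whole liver and epididymal fat were excised, and each intact tissue was incubated in medium containing [3H]-cortisone to measure ex vivo 11β-HSD1 activity.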

[2] = AUC in C57/B6 mouse at 10 mg/kg, po; format: ADME, organism-based; set-up: dose 10 mg/kg, route oral; conditions: plasma
[3] = AUC in C57/B6 mouse at 2 mg/kg, iv; format: ADME, organism-based; set-up: dose 2 mg/kg, route intravenous; conditions: plasma
[4] = Cmax in C57/B6 mouse at 10 mg/kg, po; format: ADME, organism-based; set-up: dose 10 mg/kg, route oral; conditions: in vivo
[5] = Drug level in DIO-C57/B6 mouse fat in stress free condition at 30 mg/kg in food containing 0.5 mg/gram of high fat diet for 31 days measured on day 4 at 10 pm; format: ADME, organism-based; set-up: dose 30 mg/kg; conditions: fat (adipose tissue), po, read-out: Drug uptake
[6] = Drug level in DIO-C57/B6 mouse liver in stress free condition at 30 mg/kg in food containing 0.5 mg/gram of high fat diet for 31 days measured on day 4 at 10 pm; format: ADME, organism-based; set-up: dose 30 mg/kg; conditions: po, read-out: Drug uptake
[7] = Drug level in DIO-C57/B6 mouse serum in stress free condition at 30 mg/kg in food containing 0.5 mg/gram of high fat diet for 31 days measured on day 4 at 10 pm; format: ADME, organism-based; set-up: dose 30 mg/kg; conditions: po, read-out: Drug uptake
[8] = Half life in C57/B6 mouse at 2 mg/kg, iv; format: ADME, organism-based; set-up: dose 2 mg/kg, route intravenous; conditions: in vivo
[9] = system: Mus musculus; assay: Reduction in glucose level in DIO-C57/B6 mouse serum in stress free condition administered compound at 0.5 mg/gram of high fat diet by 28 day food mix study; format: functional, organism-based
[10] = Oral bioavailability in C57/B6 mouse at 10 mg/kg; format: ADME, organism-based; conditions: in vivo
[11] = system: Mus musculus; assay: Reduction in insulin level in DIO-C57/B6 mouse serum in stress free condition administered compound at 0.5 mg/gram of high fat diet by 28 day food mix study; format: functional, organism-based
[12] = in vitro; conditions: human, liver microsomes
[13] = Volume of distribution at steady state in C57/B6 mouse at 2 mg/kg, iv; format: ADME, organism-based; set-up: dose 2 mg/kg, route intravenous; conditions: in vivo, read-out: Vdss
[14] = Clearance in C57/B6 mouse at 2 mg/kg, iv; format: ADME, organism-based; set-up: dose 2 mg/kg, route intravenous; conditions: in vivo
[15] = Drug level in DIO-C57/B6 mouse serum in stress free condition at 30 mg/kg in food containing 0.5 mg/gram of high fat diet for 31 days measured on day 4 at 10 am; format: ADME, organism-based; set-up: dose 30 mg/kg; conditions: po, read-out: Drug uptake
[16] = in vitro; conditions: mouse, liver microsomes
[17] = Drug level in DIO-C57/B6 mouse liver in stress free condition at 30 mg/kg in food containing 0.5 mg/gram of high fat diet for 31 days measured on day 4 at 10 am; format: ADME, organism-based; set-up: dose 30 mg/kg; conditions: po, read-out: Drug uptake
[18] = system: Mus musculus; assay: Inhibition of 11betaHSD1 in DIO-C57B6 mouse liver at 30 mg/kg in food containing 0.5 mg/gram of high fat diet after 96 hrs; format: functional
[19] = Half life in C57/B6 mouse at 10 mg/kg, po; format: ADME, organism-based; set-up: dose 10 mg/kg, route oral; conditions: in vivo
[20] = Drug level in DIO-C57/B6 mouse fat in stress free condition at 30 mg/kg in food containing 0.5 mg/gram of high fat diet for 31 days measured on day 4 at 10 am; format: ADME, organism-based; set-up: dose 30 mg/kg; conditions: fat (adipose tissue), po, read-out: Drug uptake
[21] = Tmax in C57/B6 mouse at 10 mg/kg, po; format: ADME, organism-based; set-up: dose 10 mg/kg, route oral; conditions: in vivo
[22] = system: Cynomolgus monkey; assay: Reduction of plasma insulin level in normal cynomolgus monkey at 3 mg/kg after 8 hrs; format: functional, Macaca fascicularis; set-up: scale not given: the % may be the effect or the level left
[23] = system: Cynomolgus monkey; assay: Reduction of plasma insulin level in normal cynomolgus monkey at 1 mg/kg after 8 hrs; format: functional, Macaca fascicularis; set-up: scale not given: the % may be the effect or the level left
[24] = Metabolic stability in human liver microsomes; format: ADME, Microsome; conditions: read-out: Stability
[25] = Metabolic stability in mouse liver microsomes; format: ADME, Microsome; conditions: read-out: Stability

Work on `C[C@@H]1CN(c2ccc(F)cc2C(F)(F)F)CCN1S(=O)(=O)c1ccc(C(N)=O)cc1Cl` yielded an inhibition in vivo at 10 mg/kg [1] of 80%, an AUC [2] of 17000 ng·h/mL and an AUC [3] of 6740 ng·h/mL. For the same molecule, the Cmax [4] was 1440 ng/mL, the concentration at 744 h [5] was 3360 ng/g and the concentration at 744 h [6] was 9540 ng/g. The concentration at 744 h [7] was 1090 ng/mL, the half-life [8] was 7.3 h and the Activity [9] was “Active”. For the same molecule, the bioavailability [10] was 50%, the Activity [11] was “Active” and the half-life [12] was over 0.5 h. It also gave a Vd [13] of 2.6 L/kg, a clearance [14] of 5 mL/min/kg and a concentration at 744 h [15] of 1140 ng/mL. For the same molecule, the half-life [16] was over 0.5 h, the concentration at 744 h [17] was 8130 ng/g and the inhibition in vivo at 30 mg/kg [18] was 95%. For the same molecule, the half-life [19] was 7.2 h, the concentration at 744 h [20] was 3620 ng/g and the Tmax [21] was 4 h.
`N#Cc1ccc(-c2ccc(S(=O)(=O)Nc3cccc(N)n3)cc2)cc1` gave an Activity [22] of 60% and an Activity [23] of 54%.
Molecule `C[C@@H]1CN(c2ccc(F)cc2C(F)(F)F)CCN1S(=O)(=O)c1cccc(-n2cncn2)c1` has a half-life [24] of 0.283 h and a half-life [25] of 0.2 h.
